Test results: EPA's CvTdb concentration-time database
Where “and” joins values, the source holds several entries; their conditions need not be identical. Equal values may be shown once.

Experiments:
Rat [1] = experiment: concentration in kidney after dosing; details: 864 h; dosed: Perfluorooctane Sulfonate; 2 mg/kg; oral; Female; Harlan Sprague Dawley
Rat [2] = experiment: concentration in brain after dosing; details: 24 h; dosed: Perfluorooctane Sulfonate; 20 mg/kg; oral; Male; Harlan Sprague Dawley
Rat [3] = experiment: concentration in brain after dosing; details: 3360 h; dosed: Perfluorooctane Sulfonate; 20 mg/kg; oral; Male; Harlan Sprague Dawley
Rat [4] = experiment: concentration in liver after dosing; details: 864 h; dosed: Perfluorooctane Sulfonate; 2 mg/kg; oral; Female; Harlan Sprague Dawley
Rat [5] = experiment: concentration in liver after dosing; details: 3360 h; dosed: Perfluorooctane Sulfonate; 2 mg/kg; oral; Female; Harlan Sprague Dawley
Rat [6] = experiment: concentration in liver after dosing; details: 864 h; dosed: Perfluorooctane Sulfonate; 2 mg/kg; oral; Female; Harlan Sprague Dawley; remark: listed apart in the source
Rat [7] = experiment: concentration in plasma after dosing; details: 24 h; dosed: Perfluorooctane Sulfonate; 2 mg/kg; oral; Female; Harlan Sprague Dawley
Rat [8] = experiment: concentration in liver after dosing; details: 1848 h; dosed: Perfluorooctane Sulfonate; 2 mg/kg; oral; Female; Harlan Sprague Dawley
Rat [9] = experiment: concentration in plasma after dosing; details: 6 h; dosed: Gemfibrozil; 4.29 mg/kg; oral; Male; Sprague-Dawley
Rat [10] = experiment: concentration in plasma after dosing; details: 15 h; dosed: Gemfibrozil; 50 mg/kg; oral; Male; Sprague-Dawley
Rat [11] = experiment: concentration in plasma after dosing; details: 18 h; dosed: Gemfibrozil; 100 mg/kg; oral; Male; Sprague-Dawley
Rat [12] = experiment: concentration in plasma after dosing; details: 18 h; dosed: Gemfibrozil; 100 mg/kg; oral; Male; Sprague-Dawley; remark: listed apart in the source
Rat [13] = experiment: concentration in plasma after dosing; details: 5 min; dosed: Gemfibrozil; 100 mg/kg; oral; Male; Sprague-Dawley
Rat [14] = experiment: concentration in plasma after dosing; details: 5 min; dosed: Gemfibrozil; 4.29 mg/kg; oral; Male; Sprague-Dawley
Rat [15] = experiment: concentration in plasma after dosing; details: 10 min; dosed: Gemfibrozil; 50 mg/kg; oral; Male; Sprague-Dawley
Rat [16] = experiment: concentration in plasma after dosing; details: 6 h; dosed: Gemfibrozil; 100 mg/kg; oral; Male; Sprague-Dawley
Rat [17] = experiment: concentration in plasma after dosing; details: dosed: Perfluorohexanoic Acid, 80 mg/kg, oral, Male, Harlan Sprague Dawley
Rat [18] = experiment: concentration in plasma after dosing; details: 1.5 h; dosed: Perfluorohexanoic Acid; 40 mg/kg; iv; Male; F344
Rat [19] = experiment: concentration in kidney after dosing; details: 3 h; dosed: Perfluorohexanoic Acid; 80 mg/kg; oral; Male; Harlan Sprague Dawley
Rat [20] = experiment: concentration in brain after dosing; details: 1 h; dosed: Perfluorohexanoic Acid; 80 mg/kg; oral; Female; Harlan Sprague Dawley
Rat [21] = experiment: concentration in plasma after dosing; details: 5 min; dosed: Perfluorohexanoic Acid; 40 mg/kg; iv; Male; F344
Rat [22] = experiment: concentration in kidney after dosing; details: 3 h; dosed: Perfluorohexanoic Acid; 80 mg/kg; oral; Female; Harlan Sprague Dawley
Rat [23] = experiment: concentration in liver after dosing; details: 1 h; dosed: Perfluorohexanoic Acid; 80 mg/kg; oral; Male; Harlan Sprague Dawley
human = experiment: concentration in expired air after dosing; details: dosed: trichloroethylene, 100 ppm, inhalation, duration: 4 hr, person
Method in brief: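 Concentration-versus-time or amount-versus-time points were compiled from published in vivo toxicokinetic studies and from two structured collections. The studies were found by PubMed searching, classifier screening and manual review. Points were mostly digitised from plot screenshots with WebPlotDigitizer, otherwise copied from tables, and kept in the reported units. Dose, route, subject details and medium were curated by hand from each paper, and sampling and analytical methods follow each source and were often unreported.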

Rat [24] = experiment: concentration in plasma after dosing; details: dosed: 678-39-7, 12 mg/kg, iv, Male, F344
Rat [25] = experiment: concentration in plasma after dosing; details: 3 h; dosed: 678-39-7; 12 mg/kg; iv; Male; F344
Rat [26] = experiment: concentration in liver after dosing; details: 6 h; dosed: Fluorotelomer alcohol 8+2; 80 mg/kg; oral; Female; Harlan Sprague Dawley
Rat [27] = experiment: concentration in plasma after dosing; details: dosed: Fluorotelomer alcohol 8+2, 12 mg/kg, oral, Male, Harlan Sprague Dawley
Rat [28] = experiment: concentration in plasma after dosing; details: dosed: Fluorotelomer alcohol 8+2, 12 mg/kg, oral, Male, Harlan Sprague Dawley; remark: listed apart in the source
Rat [29] = experiment: concentration in brain after dosing; details: 12 h; dosed: Fluorotelomer alcohol 8+2; 24 mg/kg; oral; Male; Harlan Sprague Dawley
Rat [30] = experiment: concentration in plasma after dosing; details: 0.75 h; dosed: 2-Methyltetrahydrofuran; 40 mg/kg; iv; Male; Harlan Sprague Dawley
Rat [31] = experiment: concentration in plasma after dosing; details: 2 h; dosed: 2-Methyltetrahydrofuran; 40 mg/kg; iv; Female; Harlan Sprague Dawley
Rat [32] = experiment: concentration in plasma after dosing; details: 0.75 h; dosed: 2-Methyltetrahydrofuran; 40 mg/kg; iv; Male; Harlan Sprague Dawley; remark: listed apart in the source
Rat [33] = experiment: concentration in brain after dosing; details: 0.75 h; dosed: 2-Methyltetrahydrofuran; 40 mg/kg; iv; Male; Harlan Sprague Dawley
Rat [34] = experiment: concentration in plasma after dosing; details: 0.2 h; dosed: 2-Methyltetrahydrofuran; 40 mg/kg; iv; Male; Harlan Sprague Dawley
Rat [35] = experiment: concentration in plasma after dosing; details: 0.5 h; dosed: 2-Methyltetrahydrofuran; 40 mg/kg; iv; Male; Harlan Sprague Dawley

O=S(=O)([O-])C(F)(F)C(F)(F)C(F)(F)C(F)(F)C(F)(F)C(F)(F)C(F)(F)C(F)(F)F [Perfluorooctane Sulfonate]
Details	concentration in brain [ng/g]	concentration in kidney [ng/g]	concentration in liver [ng/g]	concentration in plasma [ng/mL]
Rat [1]	–	3490	–	–
Rat [2]	9740	–	–	–
Rat [3]	890	–	–	–
Rat [4]	–	–	17500	–
Rat [5]	–	–	9920	–
Rat [6]	–	–	8950	–
Rat [7]	–	–	–	5040
Rat [8]	–	–	12000	–

Cc1ccc(C)c(OCCCC(C)(C)C(=O)O)c1 [Gemfibrozil]
Details	concentration in plasma [ng/mL]
Rat [9]	388
Rat [10]	1550
Rat [11]	3080
Rat [12]	3300
Rat [13]	1930
Rat [14]	485
Rat [15]	76500
Rat [16]	13800

O=C(O)C(F)(F)C(F)(F)C(F)(F)C(F)(F)C(F)(F)F [Perfluorohexanoic Acid]
Rat [17]
Details	concentration in plasma [ng/mL]
5 min	29100
9 h	4040

Details	concentration in brain [ng/g]	concentration in kidney [ng/g]	concentration in liver [ng/g]	concentration in plasma [ng/mL]
Rat [18]	–	–	–	8050
Rat [19]	–	65000	–	–
Rat [20]	1340	–	–	–
Rat [21]	–	–	–	18600
Rat [22]	–	38000	–	–
Rat [23]	–	–	88800	–

ClC=C(Cl)Cl [trichloroethylene]
human
Details	concentration in expired air
0.1172 h	7.17 ppm
0.1972 h	5.83 ppm
0.3304 h	5.7 ppm
0.4637 h	4.83 ppm
0.9967 h	2.59 ppm
2.009 h	1.89 ppm
4.021 h	1.39 ppm
5.993 h	1.35 ppm
8.019 h	1.01 ppm
10.04 h	1.08 ppm
12.02 h	0.874 ppm
38 s	21.7 ppm
230 s	14.3 ppm and 10.8 ppm

O=C(O)CCC(F)(F)C(F)(F)C(F)(F)C(F)(F)C(F)(F)C(F)(F)C(F)(F)F [Fluorotelomer acid 7+3]
concentration in plasma [ng/mL]
Details	0.25 h	0.75 h	6 h	12 h
Rat [24]	–	334	–	90
Rat [27]	–	313	–	197
Rat [28]	152	–	522	–

Details	concentration in brain [ng/g]	concentration in liver [ng/g]	concentration in plasma [ng/mL]
Rat [25]	–	–	735
Rat [26]	–	7770	–
Rat [29]	98.2	–	–

CC1CCCO1 (configuration not stated) [2-Methyltetrahydrofuran]
Details	concentration in brain [ng/mL]	concentration in plasma [ng/mL]
Rat [30]	–	23700
Rat [31]	–	9860
Rat [32]	–	22000
Rat [33]	14400	–
Rat [34]	–	32200
Rat [35]	–	25600
